Our source for the Ki and Activity values is ChEMBL document CHEMBL1143048, “Inhibition of monoamine oxidase B by selected benzimidazole and caffeine analogues” (Bioorg Med Chem, 2007).

Activity calls are given as the source filed them. The calls are words filed in the database; no cut-off is given here.

Assay [1] in a line: Inhibition baboon liver mitochondrial MAOB. Details: species or system Papio hamadryas. In a few lines: (§1)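 Mitochondrial fraction from baboon liver was used as the enzyme source, without MAO-A inactivation. Incubations were run in 100 mM sodium phosphate, pH 7.4, with 0.15 mg protein/mL, MMTP at four levels (30–120 μM), three inhibitor levels, and 4% DMSO final, for 15 min at 37 °C. Reactions were stopped with perchloric acid. MMDP⁺ was read at 420 nm, and Lineweaver-Burk plots were constructed.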

The species named for assay [2] is Papio hamadryas. Nature of the assay: Inhibition baboon liver mitochondrial MAOB upto 50 uM. In a few lines:
as §1

`Cn1c(/C=C/c2ccc(C(F)(F)F)cc2)nc2ccccc21`: in assay [1], affinity was put at a Ki of 0.43 µM.
`Cn1c(=O)c2c(nc(/C=C/c3ccc(Cl)c(Cl)c3)n2C)n(C)c1=O` yielded a Ki in assay [1] of 0.036 µM.
For `Cn1cnc2ccccc21`, the Ki in assay [1] came to 2080 µM. This Ki is about 58000-fold higher than that of the compound before.
Regarding `Cn1c(=O)c2c(nc(/C=C/c3ccsc3)n2C)n(C)c1=O`, the Ki in assay [1] is 11.3 µM.
Take `COc1ccc(/C=C/c2nc3ccccc3n2C)cc1`: in assay [1], affinity was put at a Ki of 5.82 µM. This Ki is about 1.9-fold lower than that of the compound before.
On the same count and under the same terms, then `Cn1c(/C=C/c2ccc(F)cc2)nc2ccccc21`, with 15 µM; and `Cc1nc2ccccc2[nH]1`, with 1220 µM.
Same read-out and setting: the value for `Cn1c(=O)c2c(nc(/C=C/c3ccco3)n2C)n(C)c1=O` was 39.7 µM.
Consider `Cn1c(=O)c2c(nc3c4ccccc4ncn32)n(C)c1=O`, for which the affinity in assay [1], expressed as Ki, was 39.9 µM.
On to `Cn1c(/C=C/c2ccc(Cl)cc2)nc2ccccc21`, for which, in assay [1], the affinity corresponds to a Ki of 2.83 µM.
For the compound `Cn1c(/C=C/c2ccccc2)nc2ccccc21`, in assay [1], the Ki came out at 18.7 µM.
`Cn1c(=O)c2c(nc(/C=C/c3cc(C(F)(F)F)cc(C(F)(F)F)c3)n2C)n(C)c1=O` yielded a Ki in assay [1] of 0.239 µM.
In assay [1], `Cn1c(=O)c2c(nc(/C=C/c3cccc(Br)c3)n2C)n(C)c1=O` showed a Ki of 0.086 µM.
In assay [1], `Cn1c(/C=C/c2ccc(Br)cc2)nc2ccccc21` displayed an inhibitory constant (Ki) of 2.54 µM.
In the case of `Cc1ccc(/C=C/c2nc3ccccc3n2C)cc1`, the inhibition constant Ki in assay [1] came out at 3.26 µM. This Ki and that of the compound before are within 1.5-fold of each other.
Same read-out and setting: the value for `Cn1c(=O)c2c(nc(/C=C/c3cccs3)n2C)n(C)c1=O` was 1.58 µM.
Take `CCn1c(=O)c2c(nc3c4ccccc4ncn32)n(CC)c1=O`: the outcome in assay [2] was inactive.

In general, Ki refers to a dissociation constant, usually derived from enzyme kinetics or from competition with a known ligand. Lower therefore signals tighter binding.
